Experimental data of several laboratories.
Lines come from different studies, so protocols differ.
gag-pol integrase: Gag-Pol polyprotein, integrase (gag-pol, Human immunodeficiency virus 1, UniProt P12497)
ADRA1B: Alpha-1B adrenergic receptor (ADRA1B, Homo sapiens, UniProt P35368)
Tumor necrosis factor receptor superfamily member 9: Tumor necrosis factor receptor superfamily member 9 (Homo sapiens, UniProt Q07011)
PPARA: Peroxisome proliferator-activated receptor alpha (PPARA, Homo sapiens, UniProt Q07869)
CYP2D6: Cytochrome P450 2D6 (CYP2D6, Homo sapiens, UniProt P10635)

`O=C(O)[C@H](Cc1ccc2ccccc2c1)NC(=O)C1(c2ccc3ccccc3c2)CCN(CCC(F)(F)F)CC1` has an IC50 of 180 µM (gag-pol integrase; enzyme activity, inhibitor, TR-FRET).
The Ki of `CC(C)C[C@H](NC(=O)[C@H](CCCCN)NC(=O)[C@@H]1CCCN1C(=O)[C@@H](N)CCCNC(=N)N)C(=O)N[C@@H](CCCCN)C(=O)O` is reported as 2.9 µM (ADRA1B; cell-free assay, radioligand).
The Kd of `CCCC[C@@H]1NC(=O)[C@H](Cc2ccc(O)cc2)NC(=O)[C@@H]2CCCN2C(=O)[C@H](CC(N)=O)NC(=O)[C@H](C)NC(=O)[C@H](Cc2ccccc2)NC(=O)[C@@H]2CSCCC(=O)N3CN(CN(C3)C(=O)CCSC[C@H](NC(C)=O)C(=O)N[C@@H](CC(C)(C)C)C(=O)N3CCC[C@H]3C(=O)N[C@@H](CCC(=O)O)C(=O)N[C@H](CCCCNC(=O)CCc3cn(CCOCCOCCOCCOCCOCCC(=O)N[C@H]4CSCCC(=O)N5CN6CN(C5)C(=O)CCSC[C@H](NC(=O)[C@@H](CC(=O)O)NC(=O)[C@H](Cc5cccc7ccccc57)NC(=O)[C@@H]5CCCN5C4=O)C(=O)N[C@@H](CCSC)C(=O)N[C@@H](CCCCNC(=N)N)C(=O)N[C@@H](CC(=O)O)C(=O)N[C@@H](Cc4c[nH]c5ccccc45)C(=O)N[C@@H](CO)C(=O)N[C@@H]([C@@H](C)O)C(=O)N4CCC[C@H]4C(=O)N4C[C@H](O)C[C@H]4C(=O)N[C@@H](Cc4c[nH]c5ccccc45)C(=O)N[C@H](C(N)=O)CSCCC6=O)nn3)C(=O)N3CCC[C@H]3C(=O)N[C@@H](Cc3ccc(O)cc3)C(=O)N2)C(=O)CCSC[C@@H](C(N)=O)NC1=O` is reported as 0.878 µM (Tumor necrosis factor receptor superfamily member 9; binding, SPR).
`CC(C)C[C@H](NC(=O)[C@H](Cc1ccccc1)NC(=O)[C@H](Cc1ccc(O)cc1)NC(=O)CNC(=O)[C@H](CCCCN)NC(=O)[C@H](CO)NC(=O)[C@H](CCC(N)=O)NC(=O)CNC(=O)[C@@H](NC(=O)[C@H](CO)NC(=O)[C@@H]1CCCN1C(=O)[C@H](CO)NC(=O)[C@H](CCC(N)=O)NC(=O)[C@H](Cc1ccc(O)cc1)NC(=O)[C@H](CCC(=O)O)NC(=O)[C@H](C)NC(=O)[C@H](CCCCN)NC(=O)[C@@H](N)Cc1ccccc1)C(C)C)C(=O)N[C@@H](Cc1ccccc1)C(=O)N[C@@H](CCCNC(=N)N)C(=O)N1CCC[C@H]1C(=O)N[C@@H](CCCNC(=N)N)C(=O)N[C@@H](CC(N)=O)C(N)=O` gave an EC50 of 0.00024 µM (Neuromedin-U receptor 2 (NMUR2, Homo sapiens, UniProt Q9GZQ4); inositol phosphate, agonist).
With `O=C(O)C(F)(OC(F)(F)C(F)(F)C(F)(F)F)C(F)(F)F` (stereo not drawn) the EC50 was 2.1 µM (PPARA; reporter gene, agonist, luciferase).
The Kd of `CCCC[C@@H]1NC(=O)[C@H](Cc2ccc(O)cc2)NC(=O)[C@@H]2CCCN2C(=O)[C@H](CC(=O)O)NC(=O)[C@H](C)NC(=O)[C@H](Cc2ccccc2)NC(=O)[C@@H]2CSCCC(=O)N3CN(CN(C3)C(=O)CCSC[C@@H](C(=O)N[C@@H](C)C(N)=O)NC1=O)C(=O)CCSC[C@H](NC(C)=O)C(=O)N[C@@H](CC(C)(C)C)C(=O)N1CCC[C@H]1C(=O)N[C@@H](CCC(=O)O)C(=O)N[C@H](CCCCNC(=O)CCc1cn(CCOCCOCCOCCOCCOCCC(=O)NCCCC[C@H]3NC(=O)[C@H](Cc4cccc5ccccc45)NC(=O)[C@@H]4CCCN4C(=O)CCSCCC(=O)N4CN5CN(C4)C(=O)CCSC[C@H](NC3=O)C(=O)N[C@@H](CCSC)C(=O)N[C@@H](CCCCNC(=N)N)C(=O)N[C@@H](CC(=O)O)C(=O)N[C@@H](Cc3c[nH]c4ccccc34)C(=O)N[C@@H](CO)C(=O)N[C@@H]([C@@H](C)O)C(=O)N3CCC[C@H]3C(=O)N3C[C@H](O)C[C@H]3C(=O)N[C@@H](Cc3c[nH]c4ccccc34)C(=O)N[C@H](C(N)=O)CSCCC5=O)nn1)C(=O)N1CCC[C@H]1C(=O)N[C@@H](Cc1ccc(O)cc1)C(=O)N2` is reported as 0.0032 µM (Tumor necrosis factor receptor superfamily member 9; binding, SPR).
`c1ccc(-c2c[nH]c3ncnc(N4CCOCC4)c23)cc1` gave an IC50 of 0.035 µM (Serine/threonine-protein kinase 4 (STK4, Homo sapiens, UniProt Q13043); enzyme activity, inhibitor, ADP detection).
`CC(=O)N[C@@H](CC(C)C)C(=O)N[C@@H](CC(C)C)C(=O)N[C@@H](CC(C)C)C(=O)N[C@@H](CCCN=C(N)N)C(=O)N[C@H](C(=O)N[C@@H](CCCCN)C(=O)N[C@@H](CCCN=C(N)N)C(N)=O)C(C)C` has a Ki of 0.5 µM (Neuroendocrine convertase 2 (Homo sapiens, UniProt P16519); enzyme activity, inhibitor).
The Ki of `[Cd+2]` is reported as 5.22 µM (Protein phosphatase 1A (PPM1A, Homo sapiens, UniProt P35813, D239A); enzyme activity, inhibitor, absorbance; pH 8).
The IC50 of `O=C(O)[C@H](Cc1ccc2ccccc2c1)NC(=O)C1(c2ccc(F)cc2)CCN(CCC(F)(F)F)CC1` is reported as 206 µM (gag-pol integrase; enzyme activity, inhibitor, TR-FRET).
The EC50 of `O=C(O)C(F)(F)C(F)(F)C(F)(F)C(F)(F)C(F)(F)C(F)(F)C(F)(F)F` is reported as 9.5 µM (PPARA; reporter gene, agonist, luciferase).
The EC50 of `Cc1cc(SCc2sc(-c3ccc(C(F)(F)F)c(F)c3)nc2C)ccc1OCC(=O)O` is reported as 1.3 µM (PPARA; reporter gene, agonist, luciferase).
`CC(C)Oc1cccnc1N(C)C1CCN(Cc2ccc(I)cc2)CC1` gave a Ki of 0.085 µM (D(2) dopamine receptor (Drd2, Rattus norvegicus, UniProt P61169); ligand displacement, radioligand; cell membranes).
`COCCCN1CCN(c2ccccc2OC)CC1` has a Ki of 0.24 µM (ADRA1B; ligand displacement, radioligand).
The IC50 of `Cc1c(C2(c3ccc(C(F)(F)F)nc3)CC2)c[nH]c1C(=O)NC(C)c1c[nH]cn1` (stereo not drawn) is reported as 0.32 µM (CYP2D6; enzyme activity, inhibitor; human, liver microsomes).
`CCCC[C@@H]1NC(=O)[C@H](Cc2ccc(O)cc2)NC(=O)[C@@H]2CCCN2C(=O)[C@H](CC(=O)O)NC(=O)[C@H](C)NC(=O)[C@H](Cc2ccccc2)NC(=O)[C@@H]2CSCCC(=O)N3CN(CN(C3)C(=O)CCSC[C@@H](C(=O)N[C@@H](C)C(N)=O)NC1=O)C(=O)CCSC[C@H](NC(C)=O)C(=O)N[C@@H](CC(C)(C)C)C(=O)N1CCC[C@H]1C(=O)N[C@@H](CCC(=O)O)C(=O)N[C@H](CCCCNC(=O)CCc1cn(CCOCCOCCOCCOCCOCCC(=O)NCCCC[C@H]3NC(=O)[C@H](Cc4cccc5ccccc45)NC(=O)[C@@H]4CCCN4C(=O)[C@@H](NC(C)=O)CSCCC(=O)N4CN5CN(C4)C(=O)CCSC[C@H](NC3=O)C(=O)N[C@@H](CCSC)C(=O)N[C@@H](CCCCNC(=N)N)C(=O)N[C@@H](CCC(=O)O)C(=O)N[C@@H](Cc3c[nH]c4ccccc34)C(=O)N[C@@H](CO)C(=O)N[C@@H]([C@@H](C)O)C(=O)N3CCC[C@H]3C(=O)N3C[C@H](O)C[C@H]3C(=O)N[C@@H](Cc3c[nH]c4ccccc34)C(=O)N[C@H](C(N)=O)CSCCC5=O)nn1)C(=O)N1CCC[C@H]1C(=O)N[C@@H](Cc1ccc(O)cc1)C(=O)N2` gave a Kd of 0.0072 µM (Tumor necrosis factor receptor superfamily member 9; binding, SPR).
For `O=C(O)CCC(c1ccccc1)(c1ccccc1)c1ccccc1`, the IC50 was over 28 µM (Kinesin-like protein KIF11 (KIF11, Homo sapiens, UniProt P52732); ATPase activity, inhibitor).
`CCCC[C@@H]1NC(=O)[C@H](Cc2ccc(O)cc2)NC(=O)[C@@H]2CCCN2C(=O)[C@H](CC(=O)O)NC(=O)[C@H](C)NC(=O)[C@H](Cc2ccccc2)NC(=O)[C@@H]2CSCCC(=O)N3CN(CN(C3)C(=O)CCSC[C@@H](C(=O)N[C@@H](C)C(N)=O)NC1=O)C(=O)CCSC[C@H](NC(C)=O)C(=O)N[C@@H](CC(C)(C)C)C(=O)N1CCC[C@H]1C(=O)N[C@@H](CCC(=O)O)C(=O)N[C@H](CCCCNC(=O)CCc1cn(CCOCCOCCOCCOCCOCCC(=O)NCCCC[C@H]3NC(=O)[C@H](Cc4cccc5ccccc45)NC(=O)[C@@H]4CCCN4C(=O)[C@@H](NC(C)=O)CSCCC(=O)N4CN5CN(C4)C(=O)CCSC[C@H](NC3=O)C(=O)N[C@@H](CCSC)C(=O)N[C@@H](CCCCNC(=N)N)C(=O)N[C@@H](Cc3c[nH]cn3)C(=O)N[C@@H](Cc3c[nH]c4ccccc34)C(=O)N[C@@H](CO)C(=O)N[C@@H]([C@@H](C)O)C(=O)N3CCC[C@H]3C(=O)N3C[C@H](O)C[C@H]3C(=O)N[C@@H](Cc3c[nH]c4ccccc34)C(=O)N[C@H](C(N)=O)CSCCC5=O)nn1)C(=O)N1CCC[C@H]1C(=O)N[C@@H](Cc1ccc(O)cc1)C(=O)N2` has a Kd of 0.0032 µM (Tumor necrosis factor receptor superfamily member 9; binding, SPR).
For `Cc1c(C2(c3ccc(C(F)(F)F)nc3)CC2)c[nH]c1C(=O)NC(C)c1nc[nH]n1` (stereo not drawn), the IC50 was 17 µM (CYP2D6; enzyme activity, inhibitor; human, liver microsomes).
With `O=S(=O)(O)C(F)(F)C(F)(F)C(F)(F)C(F)(F)C(F)(F)C(F)(F)C(F)(F)C(F)(F)F` the EC50 was 24 µM (PPARA; reporter gene, agonist, luciferase).
`O=C(O)[C@H](Cc1ccccc1)NC(=O)C1(c2ccc3ccccc3c2)CCN(Cc2ccccc2)CC1` has an IC50 of 353 µM (gag-pol integrase; enzyme activity, inhibitor, TR-FRET).
